# According to ChEMBL document CHEMBL1133534, “1,3-Diaryl-4,5,6,7-tetrahydro-2H-isoindole derivatives: a new series of potent and selective COX-2 inhibitors in which a sulfonyl group is not a structural requisite” (J Med Chem, 2000):
# pIC50: −log10 of the molar value. Activity calls are given as the source filed them. No cut-off for these calls is given here.
# Species: Mus musculus
# Experiment: Compound was evaluated for its effective dose to inhibit exudate PGE-2
# Conditions: not given
# Summary of the method: (§1)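 Mice given compound or vehicle orally 18 h after air-pouch induction; 1 h later 500 µL sterile 1% carrageenan injected into pouch; sacrifice 5 h after carrageenan. Pouch lavaged with 2 mL heparinized HBSS, kept on ice, PGE2 measured by EIA after solid-phase extraction. ED50 from 3 or 4 dose points, at least 8 mice/group.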
row,Structure (SMILES),ED50 [mg/kg]
1,c1ccc(-c2[nH]c(-c3ccccc3)c3c2CCC3)cc1,20
2,c1ccc([C@H]2N[C@H](c3ccccc3)c3ccccc32)cc1,100

# Species: Mus musculus
# Experiment: Compound was evaluated for its effective dose to inhibit gastric PGE-2
# Format: tissue-based
# Conditions: Stomach
# Summary of the method: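 Mice with air pouches (18 h old) were dosed orally with compound or vehicle. After 1 h, 500 µL sterile 1% carrageenan was injected into the pouch, and mice were killed 5 h later. Pouch lavage (heparinized HBSS) was cooled on ice, and PGE2 was measured by EIA after solid-phase extraction. Excised stomachs were rinsed and incubated 15 min in PBS, and supernatant PGE2 was measured by EIA. ED50 from 3 or 4 doses, at least 8 mice/group.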
row,Structure (SMILES),ED50 [mg/kg]
1,c1ccc(-c2[nH]c(-c3ccccc3)c3c2CCC3)cc1,10
2,c1ccc([C@H]2N[C@H](c3ccccc3)c3ccccc32)cc1,100

# Species: Mus musculus
# Experiment: Compound was evaluated for its effective dose to inhibit exudate PGE-2; In active
# Conditions: not given
# Summary of the method: as §1
row,Structure (SMILES),IN
1,Cc1ccc(-c2[nH]c(-c3ccc(C)cc3)c3c2CCCC3)cc1,inactive

# Biological target: T1, Prostaglandin G/H synthase 1 (Mus musculus, UniProt P22437)
# T1 sequence (P22437 whole entry): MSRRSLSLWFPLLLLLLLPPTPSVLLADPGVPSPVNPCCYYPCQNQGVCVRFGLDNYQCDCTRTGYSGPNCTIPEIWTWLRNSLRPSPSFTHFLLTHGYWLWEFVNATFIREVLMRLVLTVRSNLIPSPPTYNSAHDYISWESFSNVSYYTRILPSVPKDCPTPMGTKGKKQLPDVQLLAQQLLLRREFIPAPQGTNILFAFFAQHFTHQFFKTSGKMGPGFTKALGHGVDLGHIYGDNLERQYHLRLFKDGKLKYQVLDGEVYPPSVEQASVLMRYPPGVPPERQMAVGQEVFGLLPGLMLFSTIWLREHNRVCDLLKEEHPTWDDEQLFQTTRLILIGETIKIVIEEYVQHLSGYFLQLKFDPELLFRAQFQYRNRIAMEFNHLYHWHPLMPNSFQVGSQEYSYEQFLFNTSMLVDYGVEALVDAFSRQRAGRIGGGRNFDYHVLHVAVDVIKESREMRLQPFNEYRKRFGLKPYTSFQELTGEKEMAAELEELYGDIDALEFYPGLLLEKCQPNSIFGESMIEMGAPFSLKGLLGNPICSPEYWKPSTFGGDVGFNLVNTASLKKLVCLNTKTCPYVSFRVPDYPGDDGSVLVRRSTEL
# Experiment: Inhibition against prostaglandin G/H synthase 1 from mouse resident macrophages
# Conditions: not given
row,Structure (SMILES),pIC50
1,C1=CC2CCC1c1c(-c3ccccc3)[nH]c(-c3ccccc3)c12,< 6.00
2,COc1ccc(-c2[nH]c(-c3ccc(OC)cc3)c3c2CCCC3)cc1,6.00
3,Fc1ccc(-c2[nH]c(-c3ccc(F)cc3)c3c2C2C=CC3C2)cc1,6.30
4,CS(=O)(=O)Nn1c(-c2ccccc2)c2c(c1-c1ccccc1)CCCC2,< 6.00
5,c1ccc(-c2cn3c(c2-c2ccccc2)CCC3)cc1,5.60
6,Cc1ccc(-c2[nH]c(-c3ccc(C)cc3)c3c2CCCC3)cc1,6.30
7,c1cn(-c2ccc(-c3[nH]c(-c4ccc(-n5ccnc5)cc4)c4c3CCCC4)cc2)cn1,6.00
8,c1ccc(-c2[nH]c(-c3ccccc3)c3c2CNC3)cc1,6.00
9,c1ccc(-c2[nH]c(-c3ccccc3)c3c2CCC3)cc1,6.60
10,c1ccc([C@H]2N[C@H](c3ccccc3)c3ccccc32)cc1,< 5.60

# Biological target: T2, Prostaglandin G/H synthase 2 (Mus musculus, UniProt Q05769)
# T2 sequence (Q05769 whole entry): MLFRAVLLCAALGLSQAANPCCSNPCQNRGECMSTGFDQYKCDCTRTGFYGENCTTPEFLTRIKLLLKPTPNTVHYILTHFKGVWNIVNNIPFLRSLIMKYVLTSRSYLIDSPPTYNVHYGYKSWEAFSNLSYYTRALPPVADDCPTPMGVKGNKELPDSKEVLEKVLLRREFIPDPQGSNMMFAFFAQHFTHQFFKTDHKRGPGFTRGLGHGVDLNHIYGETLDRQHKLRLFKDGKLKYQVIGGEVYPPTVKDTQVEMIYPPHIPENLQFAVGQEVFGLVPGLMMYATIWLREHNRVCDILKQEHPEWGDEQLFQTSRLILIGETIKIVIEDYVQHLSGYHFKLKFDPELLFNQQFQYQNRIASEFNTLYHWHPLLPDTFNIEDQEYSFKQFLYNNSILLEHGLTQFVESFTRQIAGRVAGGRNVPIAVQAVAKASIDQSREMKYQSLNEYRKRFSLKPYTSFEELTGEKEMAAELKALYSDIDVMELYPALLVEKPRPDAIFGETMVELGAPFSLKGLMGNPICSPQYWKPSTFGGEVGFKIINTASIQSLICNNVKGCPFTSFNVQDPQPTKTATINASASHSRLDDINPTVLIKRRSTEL
# Experiment: Inhibition against prostaglandin G/H synthase 2 from mouse resident macrophages
# Conditions: not given
row,Structure (SMILES),pIC50
1,C1=CC2CCC1c1c(-c3ccccc3)[nH]c(-c3ccccc3)c12,7.45
2,COc1ccc(-c2[nH]c(-c3ccc(OC)cc3)c3c2CCCC3)cc1,7.67
3,Fc1ccc(-c2[nH]c(-c3ccc(F)cc3)c3c2C2C=CC3C2)cc1,8.35
4,CS(=O)(=O)Nn1c(-c2ccccc2)c2c(c1-c1ccccc1)CCCC2,6.30
5,c1ccc(-c2cn3c(c2-c2ccccc2)CCC3)cc1,7.54
6,c1cn(-c2ccc(-c3[nH]c(-c4ccc(-n5ccnc5)cc4)c4c3CCCC4)cc2)cn1,< 7.00
7,c1ccc(-c2[nH]c(-c3ccccc3)c3c2CNC3)cc1,< 7.00
